Where “and” joins values, the source holds several entries; their conditions need not be identical. Equal entries are not always repeated. Bounds are passed on as bounds.

One data set can be described thus: Thiol reactivity assay. It is filed as physicochemical. The note with it: compared with 2; reactivity varied by an order of magnitude.
A further data set addresses GST-Pin1 (Homo sapiens, UniProt Q13526). Description: Competitive fluorescence polarization. It counts as binding. Summed up: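 GST-Pin1 (250 nM) preincubated 14 h at 4 °C with compound and 5 nM N-terminal fluorescein-labelled peptide probe (Bth-D-pThr-Pip-Nal). Buffer: 10 mM HEPES, 10 mM NaCl, 1% glycerol pH 7.4, 10 µg ml-1 BSA, 0.01% Tween-20, 1 mM DTT. Ki calculated from probe concentration, 85% probe bound and Pin1 concentration. Kinact from dose- and time-dependent runs. n = 3 samples ± s.e.m.; 2 experiments.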
On the technique in general: Fluorescence polarisation rises when a labelled molecule tumbles more slowly, as on binding a larger partner.

The test system of the next data set is Pin1. Description: In vivo Pin1 engagement, spleen competition pulldown. More on the design: species or system mice. The note with it: 20 mg kg^–1 oral gavage, three doses over 2 days. Summed up: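 Mice dosed by oral gavage with vehicle or 10 or 20 mg kg-1, three doses over two consecutive days. Spleens harvested 4 h after the last dose, ground and lysed in HEPES pH 7.4/NaCl/glycerol/TCEP/NP-40 buffer with protease inhibitors. Lysate clarified and normalized by BCA to 2.5 µg µl-1. Competition pulldown run with a desthiobiotin-tagged probe analogue.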

A further data set concerns Pin1 Cys113. Description: rdTOP-ABPP chemoproteomic cysteine profiling. It counts as cell-based. The note with it: MDA-MB-231 cells, 5 μM, 2 h. Summed up:
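MDA-MB-231 cells at 70% confluence treated 2 h with DMSO or 5 µM compound in serum-free medium. Lysed by sonication in PBS/0.1% Triton X-100; spun 100,000g, 30 min. Proteome (2 mg ml-1) labelled with 100 µM iodoacetamide-alkyne, 1 h RT. Clicked 1 h to biotin-acid-N3 (CuSO4/TBTA/TCEP). LC-MS/MS with cysteine modification +322.23688 Da; light/heavy ratios quantified.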

The test system of data set [1] is germinal center (GC) B cells. Description: In vivo germinal center B cell evaluation. More on the design: species or system mice. The conditions noted are these: IP 40 mg kg^−1 on days 7 and 9 after NP-OVA immunization, day 11. The method, boiled down: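 WT mice immunised with NP-OVA and killed on day 11. Lymph node cells Fc-blocked with anti-CD16/32 (2 µg ml-1, 5–10 min), then stained 20–40 min with B220, FAS and CD38 antibodies. Germinal centre B cells gated as live/single B220+ CD38lo FAShi by flow cytometry. Two-tailed Student's t test.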

The subject of another data set is MDA-MB-468. Description: 2D growth over time viability. The conditions noted are these: up to 8 days, 2.5 μM. It is filed as cell-based. The method, boiled down: (§1)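 Cells seeded at 500 per well (PATU-8988T: 100 per well) and dosed with test compound or DMSO the next day. Kept at 37 °C, 5% CO2, with medium and compound renewed every 48 h. One plate per time point (days 0, 2, 4, 6, 8); the day 0 plate was read before dosing. Viability measured by CellTiter-Glo luminescence.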

For the next data set, the system named is PC3. In words: 2D growth over time viability. The conditions noted are these: up to 8 days. It is filed as cell-based. Summed up: as §1
A further data set deals with NGP. In words: 2D growth over time viability. It is filed as cell-based. The conditions noted are these: 2.5 μM after 8 days. Summed up:
as §1

The test system of another data set is NBL-S. Description: 2D growth over time viability. It counts as cell-based. The note with it: 2.5 μM after 8 days. Summed up:
as §1

The test system of another data set is PATU-8988T WT Pin1 cells. In words: 3D Matrigel dome antiproliferative assay. It is filed as cell-based. The note with it: 1 μM, 9-day treatment. The method, boiled down:
(§2)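 1,000 cells per Matrigel dome, one dome per well, left 15 min at 37 °C to solidify. Medium with test compound renewed every 3 days. After 9 days, 3D CellTiter-Glo was added and the plate shaken 1 h at room temperature before reading luminescence. n = 9 biological replicates per condition.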

The test system of a further data set is PATU-8988T Pin1 KO cells. In words: 3D Matrigel dome antiproliferative assay. It is filed as cell-based. The note with it: 1 μM, 9-day treatment. Summed up:
as §2

Another data set relates to PATU-8988T cells. In words: Cell cycle analysis. The conditions noted are these: 2.5 μM, 4 days. It counts as cell-based. Summed up: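 PATU-8988T cells treated 4 days with DMSO (0.1%), test compound or a non-covalent analogue (each 2.5 µM), with medium replaced on day 3; run in triplicate or more. Pulsed with 10 µM BrdU for 1 h, then fixed in 70% ethanol and denatured in 2 M HCl/0.5% Triton X-100 (30 min, RT). Neutralised with 0.1 M Na2B4O7 pH 8.5 and stained overnight at 4 °C with anti-BrdU-FITC. Counterstained with propidium iodide plus RNase A (each 50 µg ml-1) and analysed by FACS.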

For the next data set, the system named is c-Myc protein levels. Description: c-Myc protein level immunoblot. It is filed as cell-based.
Data set [2] relates to Myc transcriptional activity in HEK293 cells. In words: Myc luciferase reporter assay. It counts as cell-based. The conditions noted are these: 2 μM, 48 h, cotransfected Pin1. The method, boiled down:
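HEK293 cells (DMEM, 10% FBS, 2.5 mM L-glutamine, nonessential amino acids) grown in six-well plates to 80% confluence. Lipofected with 4× E-box-luciferase and Pin1-Flag plasmids plus β-galactosidase as internal control. Compound added at transfection; cells harvested 48 h later. Cells lysed, sonicated and cleared before luciferase read-out.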
(A reporter such as luciferase makes a cellular process visible.)

In data set [3] the test system is transplanted neuroblastoma cells in zebrafish embryos. Description: Zebrafish neuroblastoma allograft transplant model. It is filed as in vivo. The conditions noted are these: 100 μM in fish water, 5 days. Summed up:
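Neuroblastoma cells obtained by dicing 4-month-old Tg(dβh:MYCN;dβh:EGFP) fish in PBS and transplanted into embryos. Live fish imaged under identical conditions. Tumour burden quantified as the area of EGFP-fluorescent tumour mass.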

Data set [4] deals with KPC mouse-derived pancreatic cancer cells in B6 mice. Description: KPC orthotopic pancreatic cancer mouse model. It is filed as in vivo. The conditions noted are these: for survival: n = 8. The method, boiled down:
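Pancreatic cancer cells from a KPC mouse (Pdx1-Cre, lsl-KrasG12D/+, lsl-tp53R172H/+) transplanted orthotopically into the pancreatic tail of B6 mice. Daily IP dosing with vehicle or test compound at 20 or 40 mg kg-1 began one week later. Mice were euthanised when the largest control tumour reached 2 cm in length, and tumours were collected and measured.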

Data set [5] deals with PINN1, the worm Pin1 homolog. The note with it: cited from earlier work.
Where [6] appears, read: dose- and time-dependent FP assay.

GST-Pin1, sequence (Q13526 whole entry): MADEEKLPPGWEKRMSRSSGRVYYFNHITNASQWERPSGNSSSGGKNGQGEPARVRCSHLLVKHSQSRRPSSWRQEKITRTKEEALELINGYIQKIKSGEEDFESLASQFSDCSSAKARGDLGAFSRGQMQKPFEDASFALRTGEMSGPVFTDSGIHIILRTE

As to `CC(C)(C)CN(C(=O)CCl)C1CCS(=O)(=O)C1` (stereo not drawn) [Sulfopin], the thiol reactivity entry in “Thiol reactivity assay” is listed as “dramatically less reactive”. Besides, on GST-Pin1 (setting [6]), the Kinact came out at 0.03 min⁻¹. For the same compound, the “second-order rate constant (Kinact/Ki)” value at GST-Pin1 (setting [6]) amounted to 84 M⁻¹ s⁻¹. Further, the Ki at GST-Pin1 (read-out: apparent Ki (FP assay), after 14 h incubation) turned out to be 17 nM. The “in vivo Pin1 engagement in spleen” value in the data set on Pin1 is on record as “Effective Pin1 engagement was observed in three out of three mice”. Further, the “competition ratio R, Pin1 Cys113” value in the data set on Pin1 Cys113 was determined as 15. For the same compound, the “competition ratio R, all other identified cysteines” value with Pin1 Cys113 (2,134 peptides) is listed as under 2.5. Besides, in [1], the “proportion of GC B cells compared to vehicle” value is reported as 1.34 fold. For the same compound, the “antiproliferative effect (growth over time)” value is recorded as “most pronounced sensitivity” with MDA-MB-468, “only slight effects” in the data set with PC3, “significant viability effects” in the data set with NGP and “significant viability effects” in the data set with NBL-S. In addition, the “antiproliferative activity in 3D Matrigel domes” value with PATU-8988T WT Pin1 cells is listed as “modest antiproliferative activity”; in the data set with PATU-8988T Pin1 KO cells, “no effects observed”. Besides, the “cells in G1 phase” value with PATU-8988T cells is recorded as “increased the number of cells found in G1 phase”. The “cells in S phase” value in the data set with PATU-8988T cells was “reduced the percentage of cells in S phase”. The c-Myc protein levels result in the data set with c-Myc protein levels was “increased c-Myc protein levels”. Besides, the “relative luciferase activity (Myc reporter)” value in data set [2] is “significant reduction in relative luciferase activity”. For the same compound, the “eGFP-labeled tumor mass size” value in data set [3] was “decreased in size”. Moreover, the results for the survival in [4] (20 mg kg^−1 daily) and in data set [4] (40 mg kg^−1 daily) were 37.5 days and 48.125 days, respectively. Moreover, the average tumor volume in data set [4] (40 mg kg^−1 daily IP, 27 days, n = 4) is listed as 1,210.91 cm^3. In data set [4] (40 mg kg^−1 versus control), the “average increase in survival” value was 18.125 days and 18 days. In addition, the “inhibition of PINN1 in Caenorhabditis elegans” value in data set [5] is recorded as “inhibited PINN1”.

The values above are taken from publication PMC9119696 (Nature chemical biology, 2021).
